Measured values as given in ChEMBL document CHEMBL4622936, “Discovery of the potent non-steroidal glucocorticoid receptor modulator BAY 1003803 as clinical candidate” (Bioorg Med Chem Lett, 2020).

Legend:
[1] = Inhibition of collagenase (unknown origin) transfected in human HeLa cells by luciferase reporter gene assay; assay type: cell-based
HeLa = assay: Inhibition of collagenase (unknown origin) transfected in human HeLa cells by luciferase reporter gene assay relative to control; assay type: cell-based
[2] = Lipophilicity, logP of compound; assay type: physicochemical; conditions: octanol/water
THP-1 [3] = assay: Immunomodulatory activity in human THP1 cells assessed as reduction in LPS-induced IL-8 production; assay type: functional, cell-based
Outline: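 Human promyeloid THP-1 cells were stimulated with lipopolysaccharide to induce IL-8 synthesis, and inhibition of IL-8 production by the test compound was measured.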

THP-1 [4] = assay: Immunomodulatory activity in human THP1 cells assessed as reduction in LPS-induced IL-8 production relative to control; assay type: functional
PBMC [5] = assay: Inhibition of LPS-induced IL12p40 release in human PBMC cells; assay type: functional, cell-based
Outline: (§1)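 Primary human peripheral blood mononuclear cells were stimulated with LPS (IL-12p40, TNFα) or PHA (IFNγ, IL-2, IL-4). Cytokine release was measured with test compound, and clobetasol and dexamethasone were run in parallel as reference glucocorticoids.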

PBMC [6] = assay: Inhibition of LPS-induced TNFalpha release in human PBMC cells relative to control; assay type: functional
PBMC [7] = assay: Inhibition of PHA-induced IFNgamma release in human PBMC cells; assay type: functional, cell-based; outline: as §1
PBMC [8] = assay: Inhibition of LPS-induced TNFalpha release in human PBMC cells; assay type: functional, cell-based; outline: as §1
PBMC [9] = assay: Inhibition of PHA-induced IFNgamma release in human PBMC cells relative to control; assay type: functional
PBMC [10] = assay: Inhibition of PHA-induced IL2 release in human PBMC cells; assay type: functional, cell-based; outline: as §1
PBMC [11] = assay: Inhibition of PHA-induced IL4 release in human PBMC cells relative to control; assay type: functional
PBMC [12] = assay: Inhibition of PHA-induced IL4 release in human PBMC cells; assay type: functional, cell-based; outline: as §1
PBMC [13] = assay: Inhibition of PHA-induced IL2 release in human PBMC cells relative to control; assay type: functional
PBMC [14] = assay: Inhibition of LPS-induced IL12p40 release in human PBMC cells relative to control; assay type: functional
[15] = Volume of distribution at steady state in male Wistar rat blood at 1 mg/kg, iv; assay type: ADME, organism-based; conditions: whole blood, read-out: Vdss
[16] = Clearance in male Wistar rat blood at 1 mg/kg, iv; assay type: ADME, organism-based; conditions: whole blood
[17] = Terminal half life in male Wistar rat blood at 1 mg/kg, iv; assay type: ADME, organism-based; conditions: whole blood, read-out: beta t1/2 (converted)
[18] = Clearance in male Wistar rat plasma at 1 mg/kg, iv; assay type: ADME, organism-based

Row | Structure (SMILES) | EC50 [1] [nM] | logP [2] | IC50 (THP-1 [3]) [nM] | Emax (HeLa) [%] | Emax (THP-1 [4]) [%] | also measured
1 | CCSC[C@@](O)([C@@H](Nc1cccc2nc(C)ccc12)c1cccc(F)c1OC)C(F)(F)F | 10 | 4.6 | 2 | 47 | 69 | –
2 | CCSC[C@@](O)([C@@H](Nc1cccc2nc(C)ccc12)c1ccc(OC)cc1F)C(F)(F)F | 5.01 | 4.4 | 5.01 | 63 | 85 | –
3 | C[C@H]1C[C@H]2[C@@H]3CCC4=CC(=O)C=C[C@]4(C)[C@@]3(F)[C@@H](O)C[C@]2(C)[C@@]1(O)C(=O)CCl [CLOBETASOL] | – | – | – | – | – | IC50 (PBMC [5]): 0.14 nM; Efficacy (PBMC [6]): 102%; IC50 (PBMC [7]): 0.16 nM; IC50 (PBMC [8]): 0.23 nM; Efficacy (PBMC [9]): 101%; IC50 (PBMC [10]): 0.14 nM; Efficacy (PBMC [11]): 99%; IC50 (PBMC [12]): 0.07 nM; Efficacy (PBMC [13]): 97%; Efficacy (PBMC [14]): 98%
4 | CCSC[C@@](O)([C@@H](Nc1cc(F)cc2[nH]c(=O)ccc12)c1ccc(OC)c(F)c1Cl)C(F)(F)F | 3.16 | 4.3 | 1.58 | 92 | 93 | –
5 | CCSC[C@@](O)([C@@H](Nc1cccc2nc(C)ccc12)c1ccc(OC)c(F)c1)C(F)(F)F | 6.31 | 4.1 | 5.01 | 77 | 82 | –
6 | C[C@@H]1C[C@H]2[C@@H]3CCC4=CC(=O)C=C[C@]4(C)[C@@]3(F)[C@@H](O)C[C@]2(C)[C@@]1(O)C(=O)CO [DEXAMETHASONE] | 7.94 | – | 2.51 | 100 | 100 | IC50 (PBMC [5]): 4.3 nM; Efficacy (PBMC [6]): 100%; IC50 (PBMC [7]): 3.8 nM; IC50 (PBMC [8]): 6.4 nM; Efficacy (PBMC [9]): 100%; IC50 (PBMC [10]): 4.6 nM; Efficacy (PBMC [11]): 100%; IC50 (PBMC [12]): 2.3 nM; Efficacy (PBMC [13]): 100%; Efficacy (PBMC [14]): 100%
7 | CCSC[C@@](O)([C@@H](Nc1cccc2nc(C)ccc12)c1ccc(F)cc1OC)C(F)(F)F | 10 | 4.4 | 5.01 | 72 | 78 | –
8 | CCSC[C@@](O)([C@@H](Nc1cccc2nc(C)ccc12)c1ccc(OC)cc1)C(F)(F)F | 10 | 4.2 | 6.31 | 70 | 86 | –
9 | COC[C@@](O)([C@@H](Nc1cccc2nc(C)ccc12)c1ccc(OC)c(F)c1Cl)C(F)(F)F | 1.58 | 3.8 | 0.2 | 80 | 97 | –

The next lines start with results.

Row | EC50 [1] [nM] | logP [2] | IC50 (THP-1 [3]) [nM] | Structure (SMILES) | Emax (HeLa) [%] | Emax (THP-1 [4]) [%] | also measured
10 | 1.26 | 5.3 | 1.58 | CCSC[C@@](O)([C@@H](Nc1cccc2nc(C)ccc12)c1ccc(Cl)c(F)c1OC)C(F)(F)F | 66 | 82 | –
11 | 1 | 2.4 | 0.631 | COc1ccc([C@H](Nc2cc(F)cc3[nH]c(=O)ccc23)[C@](O)(CO)C(F)(F)F)c(Cl)c1F | 88 | 92 | Vd [15]: 18 L/kg; clearance [16]: 100 mL/min/kg; half-life [17]: 2.9 h; clearance [18]: 113 mL/min/kg
12 | 0.251 | 4.5 | 0.126 | COc1ccc([C@H](Nc2cccc3nc(C)ccc23)[C@](O)(CSC)C(F)(F)F)c(Cl)c1F | 89 | 98 | –
13 | 0.398 | 3.9 | 0.1 | COc1ccc([C@H](Nc2cc(F)cc3[nH]c(=O)ccc23)[C@](O)(CSC)C(F)(F)F)c(Cl)c1F | 94 | 100 | –
